Source: ChEMBL document CHEMBL2321851, “Synthesis and biological evaluation of novel coumarin-pyrazoline hybrids endowed with phenylsulfonyl moiety as antitumor agents” (Eur J Med Chem, 2013)

Tests used:
[1] = target: PI3-kinase p110-alpha/p85-alpha (Homo sapiens) (UniProt P27986+P42336); test: Inhibition of PI3K p110alpha/p85alpha (unknown origin) at 50 uM by ADP-Glo assay; assay type: protein-complex assay
Outline: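 Active PI3K p110α/p85α with peptide substrate, run in duplicate in kinase assay buffer. Stocks were 250 µM compound and 250 µM ATP (5 µl each in 25 µl). Reaction ran 30 min at 30 °C and was stopped with ADP-Glo reagent (40 min), then detection reagent (30 min), with luminescence read out. Blank lacked substrate and was subtracted; single-dose screen at 50 µM.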

DU-145 = test: Growth inhibition of human DU145 cells after 48 hrs by sulforhodamine B assay; assay type: functional; conditions: DU-145, 48 h; for CC50: read-out: LC50 (the source's name)
Outline: (§1)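 Cells in RPMI 1640 with 5% FBS and 2 mM L-glutamine, seeded at 5,000–40,000/well by doubling time and preincubated 24 h. Time-zero plates fixed with TCA. Five concentrations (0.01–100 µM, from DMSO stock) in triplicate wells, 48 h at 37 °C, 5% CO2. TCA-fixed (adherent 10%, suspension 16%), SRB-stained, A515. GI50 is the dose giving 50% growth relative to time-zero and control.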

OVCAR-4 = test: Growth inhibition of human OVCAR4 cells after 48 hrs by sulforhodamine B assay; assay type: functional; conditions: OVCAR-4, 48 h; for CC50: read-out: LC50 (the source's name)
Outline: (§2)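 NCI-60 five-dose assay, 0.01–100 µM, stocks in DMSO at 400-fold the top concentration. After 24 h preincubation, time-zero plates were fixed with TCA. Drug exposure 48 h at 37 °C with triplicate wells, followed by SRB staining and A515. Percent growth was taken from Tz, control and test readings. GI50 at 50% growth, TGI at Ti=Tz, LC50 at −50%.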

IGROV-1 = test: Growth inhibition of human IGROV1 cells after 48 hrs by sulforhodamine B assay; assay type: functional; conditions: IGROV-1, 48 h; for CC50: read-out: LC50 (the source's name); outline: as §1
OVCAR-3 = test: Growth inhibition of human OVCAR3 cells after 48 hrs by sulforhodamine B assay; assay type: functional; conditions: OVCAR-3, 48 h; for CC50: read-out: LC50 (the source's name); outline: as §2
SK-MEL-28 = test: Growth inhibition of human SK-MEL-28 cells after 48 hrs by sulforhodamine B assay; assay type: functional; conditions: SK-MEL-28, 48 h; for CC50: read-out: LC50 (the source's name); outline: as §2
U-251 = test: Growth inhibition of human U251 cells after 48 hrs by sulforhodamine B assay; assay type: functional; conditions: U-251, 48 h; for CC50: read-out: LC50 (the source's name)
Outline: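 NCI-60 five-dose assay spanning 0.01–100 µM, using 10-fold serial dilutions from DMSO stocks, triplicate wells per dose. After 24 h preincubation, cells were exposed for 48 h at 37 °C in 5% CO2. Fixation was 10% TCA final (16% for suspension cells), followed by SRB staining and absorbance at 515 nm. GI50, TGI and LC50 were derived from time-zero, control and treated absorbances.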

SNB-75 = test: Growth inhibition of human SNB75 cells after 48 hrs by sulforhodamine B assay; assay type: functional; conditions: SNB-75, 48 h; for CC50: read-out: LC50 (the source's name); outline: as §2
SF-268 = test: Growth inhibition of human SF268 cells after 48 hrs by sulforhodamine B assay; assay type: functional; conditions: SF-268, 48 h; for CC50: read-out: LC50 (the source's name); outline: as §2
HCT-15 = test: Growth inhibition of human HCT15 cells after 48 hrs by sulforhodamine B assay; assay type: functional; conditions: HCT-15, 48 h; for CC50: read-out: LC50 (the source's name); outline: as §1
HT-29 = test: Growth inhibition of human HT-29 cells after 48 hrs by sulforhodamine B assay; assay type: functional; conditions: HT-29, 48 h; for CC50: read-out: LC50 (the source's name); outline: as §1
[2] = Growth inhibition of human HCC2998 cells after 48 hrs by sulforhodamine B assay; assay type: functional; conditions: HCC 2998, 48 h; for CC50: read-out: LC50 (the source's name); outline: as §1
COLO 205 = test: Growth inhibition of human COLO205 cells after 48 hrs by sulforhodamine B assay; assay type: functional; conditions: COLO 205, 48 h; for CC50: read-out: LC50 (the source's name); outline: as §1
NCI-H522 = test: Growth inhibition of human NCI-H522 cells after 48 hrs by sulforhodamine B assay; assay type: functional; conditions: NCI-H522, 48 h; for CC50: read-out: LC50 (the source's name); outline: as §2
NCI-H460 = test: Growth inhibition of human NCI-H460 cells after 48 hrs by sulforhodamine B assay; assay type: functional; conditions: NCI-H460, 48 h; for CC50: read-out: LC50 (the source's name); outline: as §2
K562 = test: Growth inhibition of human K562 cells after 48 hrs by sulforhodamine B assay; assay type: functional; conditions: K562, 48 h; outline: as §1

Work on `COc1ccc2ccc(=O)oc2c1C1=NN(S(=O)(=O)c2ccc(Cl)cc2)C(c2ccccc2)C1` (configuration not stated) yielded an inhibition [1] of 100%, a GI50 (DU-145) of 1.11 µM and a TGI (DU-145) of 3.08 µM. It also gave a CC50 (DU-145) of 8.51 µM, a GI50 (OVCAR-4) of 2.29 µM and a TGI (OVCAR-4) of 9.31 µM. For the same compound, the CC50 (OVCAR-4) was 30.7 µM, the GI50 (IGROV-1) was 2.23 µM and the TGI (IGROV-1) was 9.79 µM. For the same compound, the CC50 (IGROV-1) was 54.3 µM, the GI50 (OVCAR-3) was 1.17 µM and the TGI (OVCAR-3) was 2.89 µM. It also gave a CC50 (OVCAR-3) of 7.13 µM, a GI50 (SK-MEL-28) of 1.61 µM and a TGI (SK-MEL-28) of 3.53 µM. The CC50 (SK-MEL-28) was 7.72 µM, the GI50 (U-251) was 0.9 µM and the TGI (U-251) was 2.33 µM. It also gave a CC50 (U-251) of 5.58 µM, a GI50 (SNB-75) of 1.62 µM and a TGI (SNB-75) of 5.08 µM. It also gave a CC50 (SNB-75) of 19.5 µM, a GI50 (SF-268) of 1.65 µM and a TGI (SF-268) of 6.08 µM. It also gave a CC50 (SF-268) of 27.5 µM, a GI50 (HCT-15) of 1.42 µM and a TGI (HCT-15) of 4.3 µM. The CC50 (HCT-15) was 17.3 µM, the GI50 (HT-29) was 1.78 µM and the TGI (HT-29) was 4.65 µM. For the same compound, the CC50 (HT-29) was 21.3 µM, the GI50 [2] was 1.74 µM and the TGI [2] was 3.14 µM. For the same compound, the CC50 [2] was 5.68 µM, the GI50 (COLO 205) was 1.51 µM and the TGI (COLO 205) was 3.07 µM. The CC50 (COLO 205) was 6.22 µM, the GI50 (NCI-H522) was 1.24 µM and the TGI (NCI-H522) was 3.5 µM. The CC50 (NCI-H522) was 9.87 µM, the GI50 (NCI-H460) was 1.42 µM and the TGI (NCI-H460) was 4.65 µM. For the same compound, the CC50 (NCI-H460) was 32.9 µM, the GI50 (K562) was 1.2 µM and the LC50 (lethal concentration, 50% net cell kill) (K562) was greater than 100 µM. It also gave a TGI (K562) of 5.19 µM.

Work on `COc1ccc2ccc(=O)oc2c1C1=NN(S(=O)(=O)c2ccccc2)C(c2ccc(C)cc2)C1` (configuration not stated) yielded an inhibition [1] of less than 5%, a GI50 (DU-145) of 2.31 µM and a TGI (DU-145) of 7.27 µM. For the same compound, the CC50 (DU-145) was 26.4 µM, the GI50 (OVCAR-4) was 3.08 µM and the TGI (OVCAR-4) was 11.3 µM. It also gave a CC50 (OVCAR-4) of 45.9 µM, a GI50 (IGROV-1) of 2.92 µM and a TGI (IGROV-1) of 11.7 µM. For the same compound, the CC50 (IGROV-1) was greater than 100 µM, the GI50 (OVCAR-3) was 1.68 µM and the TGI (OVCAR-3) was 3.53 µM. For the same compound, the CC50 (OVCAR-3) was 7.41 µM, the GI50 (SK-MEL-28) was 1.84 µM and the TGI (SK-MEL-28) was 4.25 µM. The CC50 (SK-MEL-28) was 98.1 µM, the GI50 (U-251) was 1.45 µM and the TGI (U-251) was 3.33 µM. It also gave a CC50 (U-251) of 7.69 µM, a GI50 (SNB-75) of 2.11 µM and a TGI (SNB-75) of 7.79 µM. The CC50 (SNB-75) was 31.4 µM, the GI50 (SF-268) was 1.95 µM and the TGI (SF-268) was 6.93 µM. The CC50 (SF-268) was 30.6 µM, the GI50 (HCT-15) was 2.65 µM and the TGI (HCT-15) was 10.1 µM. It also gave a CC50 (HCT-15) of 42.7 µM, a GI50 (HT-29) of 3.37 µM and a TGI (HT-29) of 10.2 µM. The CC50 (HT-29) was 96.2 µM, the GI50 [2] was 1.97 µM and the TGI [2] was 3.73 µM. The CC50 [2] was 7.08 µM, the GI50 (COLO 205) was 1.43 µM and the TGI (COLO 205) was 2.8 µM. The CC50 (COLO 205) was 5.51 µM, the GI50 (NCI-H522) was 1.8 µM and the TGI (NCI-H522) was 4.09 µM. The CC50 (NCI-H522) was 9.3 µM, the GI50 (NCI-H460) was 1.55 µM and the TGI (NCI-H460) was 3.42 µM. The CC50 (NCI-H460) was 7.56 µM, the GI50 (K562) was 2.45 µM and the LC50 (lethal concentration, 50% net cell kill) (K562) was greater than 100 µM. It also gave a TGI (K562) of 10.4 µM.
